How the values were obtained:
[1] = target: Histone deacetylase 1 (Homo sapiens, UniProt Q13547); assay: Inhibition of recombinant full length HDAC1 (unknown origin) using Ac-peptide-AMC as substrate at 100 nM after 1 hr by fluorescence assay relative to control
In short: (§1)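 Full-length recombinant HDAC1 or HDAC6 was incubated with compound, trypsin and Ac-peptide-AMC substrate for 1 h at room temperature. Fluorescence was read at ex 355/em 460 nm. Inhibition was calculated against the DMSO vehicle control.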

[2] = target: T1, Protein deacetylase HDAC6 (Homo sapiens) (UniProt Q9UBN7); assay: Inhibition of recombinant full length HDAC6 (unknown origin) using Ac-peptide-AMC as substrate at 100 nM after 1 hr by fluorescence assay relative to control; in short: as §1
T1 sequence (whole entry): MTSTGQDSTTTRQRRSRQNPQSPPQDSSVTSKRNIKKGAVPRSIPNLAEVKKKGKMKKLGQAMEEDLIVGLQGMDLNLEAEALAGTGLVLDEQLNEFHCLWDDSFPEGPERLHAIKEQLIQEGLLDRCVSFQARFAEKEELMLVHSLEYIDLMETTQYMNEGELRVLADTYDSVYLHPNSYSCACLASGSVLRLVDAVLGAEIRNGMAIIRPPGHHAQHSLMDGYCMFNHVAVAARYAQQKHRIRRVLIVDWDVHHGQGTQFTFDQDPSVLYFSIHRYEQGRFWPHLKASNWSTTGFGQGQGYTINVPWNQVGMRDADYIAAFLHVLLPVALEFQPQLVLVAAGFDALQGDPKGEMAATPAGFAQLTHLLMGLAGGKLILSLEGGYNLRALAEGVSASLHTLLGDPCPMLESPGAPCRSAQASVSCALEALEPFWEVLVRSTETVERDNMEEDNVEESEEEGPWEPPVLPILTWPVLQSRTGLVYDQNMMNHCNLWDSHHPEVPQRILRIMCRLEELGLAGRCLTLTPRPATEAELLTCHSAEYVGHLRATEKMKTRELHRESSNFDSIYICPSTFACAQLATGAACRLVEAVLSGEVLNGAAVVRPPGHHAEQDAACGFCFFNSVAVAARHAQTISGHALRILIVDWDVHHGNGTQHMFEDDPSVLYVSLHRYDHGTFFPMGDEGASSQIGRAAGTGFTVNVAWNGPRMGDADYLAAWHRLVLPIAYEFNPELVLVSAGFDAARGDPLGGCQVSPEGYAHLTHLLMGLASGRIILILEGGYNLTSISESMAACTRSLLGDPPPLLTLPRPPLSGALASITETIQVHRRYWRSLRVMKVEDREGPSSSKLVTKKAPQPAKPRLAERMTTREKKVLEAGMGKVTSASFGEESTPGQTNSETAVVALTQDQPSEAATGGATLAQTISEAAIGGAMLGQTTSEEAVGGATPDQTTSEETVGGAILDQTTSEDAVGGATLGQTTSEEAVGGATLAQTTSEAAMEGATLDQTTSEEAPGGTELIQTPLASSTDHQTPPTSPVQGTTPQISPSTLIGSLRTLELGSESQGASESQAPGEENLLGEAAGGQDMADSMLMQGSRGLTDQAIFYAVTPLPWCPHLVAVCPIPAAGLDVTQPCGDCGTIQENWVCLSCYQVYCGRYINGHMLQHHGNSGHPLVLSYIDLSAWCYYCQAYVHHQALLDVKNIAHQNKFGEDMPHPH

[3] = system: Raji; assay: Antiproliferative activity against human Raji cells after 72 hrs by MTT assay; assay type: functional, cell-based

Chain of Histone deacetylase 1 (Q13547 whole entry): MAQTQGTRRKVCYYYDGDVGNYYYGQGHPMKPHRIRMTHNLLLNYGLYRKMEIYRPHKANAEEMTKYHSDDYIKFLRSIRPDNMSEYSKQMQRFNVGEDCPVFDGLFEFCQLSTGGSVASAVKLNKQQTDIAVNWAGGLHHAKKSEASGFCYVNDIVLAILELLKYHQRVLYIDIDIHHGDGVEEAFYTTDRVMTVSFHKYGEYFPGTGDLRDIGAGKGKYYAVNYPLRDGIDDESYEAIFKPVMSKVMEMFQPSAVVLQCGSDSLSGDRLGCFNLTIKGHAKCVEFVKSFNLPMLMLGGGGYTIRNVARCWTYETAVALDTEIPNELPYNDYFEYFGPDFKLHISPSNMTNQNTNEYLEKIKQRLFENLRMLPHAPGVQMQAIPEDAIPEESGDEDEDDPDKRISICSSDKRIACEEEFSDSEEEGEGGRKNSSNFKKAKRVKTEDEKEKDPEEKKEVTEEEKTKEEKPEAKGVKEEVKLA

Row | SMILES | inhibition [1] | inhibition [2] | IC50 [3]
1 | Cc1cccc(CN2CCC(c3noc(COc4ccc(/C=C/C(=O)NO)cc4)n3)CC2)c1 | 25% | 73% | –
2 | COc1ccc(CN2CCC(c3noc(COc4ccc(/C=C/C(=O)NO)cc4)n3)CC2)cc1 | 36% | 75% | –
3 | O=C(/C=C/c1ccc(OCc2nc(C3CCN(Cc4ccc(F)c(F)c4)CC3)no2)cc1)NO | 17% | 60% | –
4 | CN(Cc1nc(C2CCN(Cc3ccc(C#N)cc3)CC2)no1)c1ncc(C(=O)NO)cn1 | 68% | 38% | 117 nM
5 | O=C(/C=C/c1ccc(OCc2nc(C3CCN(Cc4ccc(F)cc4F)CC3)no2)cc1)NO | 35% | 74% | –
6 | CN(Cc1nc(C2CCN(Cc3ccccc3Cl)CC2)no1)c1ncc(C(=O)NO)cn1 | 93% | 55% | 48.3 nM
7 | O=C(NO)c1ccc(OCc2nc(C3CCN(Cc4ccccc4)CC3)no2)cc1 | 29% | 66% | –
8 | O=C(/C=C/c1ccc(OCc2nc(C3CCN(Cc4ccccc4[N+](=O)[O-])CC3)no2)cc1)NO | 19% | 63% | –
9 | O=C(/C=C/c1ccc(OCc2nc(C3CCN(Cc4ccc(Br)cc4)CC3)no2)cc1)NO | 6% | 58% | –
10 | Cc1ccc(CN2CCC(c3noc(COc4ccc(/C=C/C(=O)NO)cc4)n3)CC2)cc1 | 32% | 76% | –
11 | CN(Cc1nc(C2CCN(Cc3ccc(F)cc3F)CC2)no1)c1ncc(C(=O)NO)cn1 | 88% | 66% | 34.3 nM
12 | Cc1ccccc1CN1CCC(c2noc(COc3ccc(/C=C/C(=O)NO)cc3)n2)CC1 | 14% | 68% | –
13 | O=C(Cc1ccc(OCc2nc(C3CCN(Cc4ccccc4)CC3)no2)cc1)NO | 18% | 35% | –
14 | O=C(/C=C/c1ccc(OCc2nc(C3CCN(Cc4ccccc4Cl)CC3)no2)cc1)NO | 8% | 59% | –
15 | CCCN1CCC(c2noc(COc3ccc(/C=C/C(=O)NO)cc3)n2)CC1 | 40% | 69% | –

Other lines, results leading:

Row | inhibition [1] | inhibition [2] | IC50 [3] | SMILES
16 | 31% | 68% | – | O=C(/C=C/c1ccc(OCc2nc(C3CCN(Cc4ccccc4F)CC3)no2)cc1)NO
17 | 96% | 63% | 27.6 nM | CN(Cc1nc(C2CCN(Cc3ccccc3)CC2)no1)c1ncc(C(=O)NO)cn1
18 | 38% | 75% | – | O=C(/C=C/c1ccc(OCc2nc(C3CCN(Cc4ccc(F)cc4)CC3)no2)cc1)NO
19 | 73% | 49% | 116 nM | CN(Cc1nc(C2CCN(Cc3ccc(F)cc3Cl)CC2)no1)c1ncc(C(=O)NO)cn1
20 | 65% | 55% | 547 nM | CN(Cc1nc(C2CCN(Cc3ccccc3)CC2)no1)c1ncc(/C=C/C(=O)NO)cn1
21 | 93% | 54% | 47.3 nM | Cc1cccc(CN2CCC(c3noc(CN(C)c4ncc(C(=O)NO)cn4)n3)CC2)c1
22 | 62% | 30% | 207 nM | CN(Cc1nc(C2CCN(Cc3ccc(C(F)(F)F)cc3)CC2)no1)c1ncc(C(=O)NO)cn1
23 | 4% | 15% | – | C=CCN1CCC(c2noc(COc3ccc(CCC(=O)NO)cc3)n2)CC1
24 | 11% | 22% | – | O=C(CCc1ccc(OCc2nc(C3CCN(Cc4ccccc4)CC3)no2)cc1)NO
25 | 35% | 73% | – | O=C(/C=C/c1ccc(OCc2nc(C3CCN(Cc4cccc(F)c4)CC3)no2)cc1)NO
26 | 92% | 65% | 22 nM | CN(Cc1nc(C2CCN(Cc3ccc(F)cc3)CC2)no1)c1ncc(C(=O)NO)cn1
27 | 36% | 65% | – | N#Cc1ccccc1CN1CCC(c2noc(COc3ccc(/C=C/C(=O)NO)cc3)n2)CC1
28 | 12% | 28% | – | Cc1ccc(CN2CCC(c3noc(COc4ccc(CCC(=O)NO)cc4)n3)CC2)cc1
29 | 5% | 13% | – | CCCN1CCC(c2noc(COc3ccc(CCC(=O)NO)cc3)n2)CC1
30 | 35% | 71% | – | O=C(/C=C/c1ccc(OCc2nc(C3CCN(Cc4ccccc4)CC3)no2)cc1)NO
31 | 84% | 44% | 98.6 nM | CN(Cc1nc(C2CCN(Cc3ccccc3F)CC2)no1)c1ncc(C(=O)NO)cn1
32 | 34% | 66% | – | C=CCN1CCC(c2noc(COc3ccc(/C=C/C(=O)NO)cc3)n2)CC1
33 | 61% | 60% | 292 nM | Cc1ccc(CN2CCC(c3noc(CN(C)c4ncc(/C=C/C(=O)NO)cn4)n3)CC2)cc1
